From ChEMBL document CHEMBL1140228, “Identification of small molecular weight inhibitors of Src homology 2 domain-containing tyrosine phosphatase 2 (SHP-2) via in silico database screening combined with experimental assay” (J Med Chem, 2008)
Substitutions are numbered along the chain they refer to. The source made the active and inactive calls. The rule behind the calls is not given here.

How the values were obtained:
[1] = molecular target: T1, Tyrosine-protein phosphatase non-receptor type 11 (Homo sapiens) (UniProt Q06124); assay: Inhibition of GST-tagged SHP2
T1 sequence (whole entry): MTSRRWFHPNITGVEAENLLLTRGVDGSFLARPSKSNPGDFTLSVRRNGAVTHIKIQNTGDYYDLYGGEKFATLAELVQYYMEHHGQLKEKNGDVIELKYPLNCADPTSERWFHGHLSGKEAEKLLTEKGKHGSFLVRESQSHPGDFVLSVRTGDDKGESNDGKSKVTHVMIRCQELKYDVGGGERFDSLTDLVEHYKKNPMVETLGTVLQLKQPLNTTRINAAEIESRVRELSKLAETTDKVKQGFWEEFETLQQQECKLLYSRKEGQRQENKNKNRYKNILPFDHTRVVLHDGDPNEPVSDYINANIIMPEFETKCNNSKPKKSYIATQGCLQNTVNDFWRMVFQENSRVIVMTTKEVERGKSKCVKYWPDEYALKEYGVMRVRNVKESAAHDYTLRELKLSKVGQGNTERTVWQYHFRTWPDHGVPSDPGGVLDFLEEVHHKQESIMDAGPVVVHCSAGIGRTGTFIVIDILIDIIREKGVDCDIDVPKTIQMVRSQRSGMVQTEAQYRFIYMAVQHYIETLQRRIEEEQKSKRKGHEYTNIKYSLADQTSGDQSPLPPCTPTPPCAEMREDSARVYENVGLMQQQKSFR
How it was run: (§1)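 GST-SHP-2 PTP domain (0.5 μg) preincubated 30 min at room temperature with compound or DMSO in 25 mM Tris-HCl pH 7.4, 50 mM NaCl, 5 mM DTT, 2.5 mM EDTA. Orthovanadate (100 μM) served as positive control.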

[2] = molecular target: T1, Tyrosine-protein phosphatase non-receptor type 11 (Homo sapiens); assay: Inhibition of GST-tagged SHP2 at 100 uM; how it was run: as §1
[3] = molecular target: T1, Tyrosine-protein phosphatase non-receptor type 11 (Homo sapiens); assay: Binding affinity to SHP2 PTP domain assessed as quenching of enzyme fluorescence by fluorescence titration assay
How it was run: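 Tryptophan fluorescence quenching of GST-SHP-2 PTP domain held at 3 μM in 20 mM Tris-HCl pH 7.5, titrated with increasing compound. Excitation 295 nm, emission 360–500 nm. Compound-alone fluorescence subtracted. Intensities are relative, not corrected for detector response.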

[4] = molecular target: T2, Tyrosine-protein phosphatase non-receptor type 11 (Mus musculus) (UniProt P35235); assay: Inhibition of SHP2 assessed as blockade of IL3-induced ERK1/ERK2 activation in mouse Ba/F3 cells by immunoblotting; assay type: cell-based; settings: BaF3
T2 sequence (whole entry): T1 sequence (whole entry) with M450V, A550V, K590R
How it was run: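 Ba/F3 cells deprived of IL-3 for 8 h, treated with compound 1 h before stimulation with IL-3 (2 ng/mL), and harvested at several times. Lysates immunoblotted for phospho-Erk, then stripped and reprobed for pan-Erk as loading control.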

[5] = system: T3, Tyrosine-protein phosphatase non-receptor type 11 (Mus musculus), P35235 [D61G]; assay: Inhibition of EGF-induced SHP2 D61G mutant activation in mouse embryonic fibroblasts by immunocomplex phosphatase assay
T3 sequence (whole entry): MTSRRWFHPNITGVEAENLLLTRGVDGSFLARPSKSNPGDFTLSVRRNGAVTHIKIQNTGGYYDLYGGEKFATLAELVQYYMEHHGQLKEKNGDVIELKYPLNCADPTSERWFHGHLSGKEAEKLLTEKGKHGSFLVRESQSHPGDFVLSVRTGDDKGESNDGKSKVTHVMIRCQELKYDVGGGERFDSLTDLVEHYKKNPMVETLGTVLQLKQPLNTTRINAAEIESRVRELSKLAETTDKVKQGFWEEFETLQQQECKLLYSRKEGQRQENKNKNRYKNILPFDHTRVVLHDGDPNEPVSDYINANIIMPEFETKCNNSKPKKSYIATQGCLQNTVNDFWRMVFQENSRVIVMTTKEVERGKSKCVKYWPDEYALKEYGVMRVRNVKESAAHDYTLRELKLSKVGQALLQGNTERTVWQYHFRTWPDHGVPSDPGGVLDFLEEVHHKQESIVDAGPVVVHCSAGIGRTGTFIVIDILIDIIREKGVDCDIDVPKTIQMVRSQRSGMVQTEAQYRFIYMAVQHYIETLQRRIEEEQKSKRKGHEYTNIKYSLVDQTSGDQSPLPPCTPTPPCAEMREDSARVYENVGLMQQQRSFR
How it was run: (§2)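 WT or SHP-2 D61G/D61G knock-in MEFs starved overnight in serum-free medium, compound (100 μM) for the last 1 h, then EGF 10 min (50 ng/mL in methods, 20 ng/mL in legend). RIPA lysates (500 μg) immunoprecipitated with anti-SHP-2, washed in HNTG, then assayed by malachite green phosphatase assay.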

[6] = molecular target: T2, Tyrosine-protein phosphatase non-receptor type 11 (Mus musculus); assay: Inhibition of EGF-induced SHP2 activation in mouse embryonic fibroblasts by immunocomplex phosphatase assay; how it was run: as §2
[7] = molecular target: T4, Tyrosine-protein phosphatase non-receptor type 2 (Homo sapiens) (UniProt P17706); assay: Inhibition of GST-tagged TC-PTP
T4 sequence (whole entry): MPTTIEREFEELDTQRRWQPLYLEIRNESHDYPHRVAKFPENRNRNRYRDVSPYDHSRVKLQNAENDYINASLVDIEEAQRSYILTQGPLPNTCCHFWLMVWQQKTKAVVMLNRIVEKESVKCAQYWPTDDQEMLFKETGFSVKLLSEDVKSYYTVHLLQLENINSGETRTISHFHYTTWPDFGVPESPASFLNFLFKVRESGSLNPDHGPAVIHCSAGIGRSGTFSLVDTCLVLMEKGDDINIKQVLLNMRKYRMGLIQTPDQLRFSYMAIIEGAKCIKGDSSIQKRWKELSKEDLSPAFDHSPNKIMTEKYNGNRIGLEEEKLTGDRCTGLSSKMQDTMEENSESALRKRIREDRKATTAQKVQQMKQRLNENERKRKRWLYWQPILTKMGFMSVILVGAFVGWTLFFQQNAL

[8] = molecular target: T5, Receptor-type tyrosine-protein phosphatase C (Homo sapiens) (UniProt P08575); assay: Inhibition of GST-tagged CD45
T5 sequence (whole entry): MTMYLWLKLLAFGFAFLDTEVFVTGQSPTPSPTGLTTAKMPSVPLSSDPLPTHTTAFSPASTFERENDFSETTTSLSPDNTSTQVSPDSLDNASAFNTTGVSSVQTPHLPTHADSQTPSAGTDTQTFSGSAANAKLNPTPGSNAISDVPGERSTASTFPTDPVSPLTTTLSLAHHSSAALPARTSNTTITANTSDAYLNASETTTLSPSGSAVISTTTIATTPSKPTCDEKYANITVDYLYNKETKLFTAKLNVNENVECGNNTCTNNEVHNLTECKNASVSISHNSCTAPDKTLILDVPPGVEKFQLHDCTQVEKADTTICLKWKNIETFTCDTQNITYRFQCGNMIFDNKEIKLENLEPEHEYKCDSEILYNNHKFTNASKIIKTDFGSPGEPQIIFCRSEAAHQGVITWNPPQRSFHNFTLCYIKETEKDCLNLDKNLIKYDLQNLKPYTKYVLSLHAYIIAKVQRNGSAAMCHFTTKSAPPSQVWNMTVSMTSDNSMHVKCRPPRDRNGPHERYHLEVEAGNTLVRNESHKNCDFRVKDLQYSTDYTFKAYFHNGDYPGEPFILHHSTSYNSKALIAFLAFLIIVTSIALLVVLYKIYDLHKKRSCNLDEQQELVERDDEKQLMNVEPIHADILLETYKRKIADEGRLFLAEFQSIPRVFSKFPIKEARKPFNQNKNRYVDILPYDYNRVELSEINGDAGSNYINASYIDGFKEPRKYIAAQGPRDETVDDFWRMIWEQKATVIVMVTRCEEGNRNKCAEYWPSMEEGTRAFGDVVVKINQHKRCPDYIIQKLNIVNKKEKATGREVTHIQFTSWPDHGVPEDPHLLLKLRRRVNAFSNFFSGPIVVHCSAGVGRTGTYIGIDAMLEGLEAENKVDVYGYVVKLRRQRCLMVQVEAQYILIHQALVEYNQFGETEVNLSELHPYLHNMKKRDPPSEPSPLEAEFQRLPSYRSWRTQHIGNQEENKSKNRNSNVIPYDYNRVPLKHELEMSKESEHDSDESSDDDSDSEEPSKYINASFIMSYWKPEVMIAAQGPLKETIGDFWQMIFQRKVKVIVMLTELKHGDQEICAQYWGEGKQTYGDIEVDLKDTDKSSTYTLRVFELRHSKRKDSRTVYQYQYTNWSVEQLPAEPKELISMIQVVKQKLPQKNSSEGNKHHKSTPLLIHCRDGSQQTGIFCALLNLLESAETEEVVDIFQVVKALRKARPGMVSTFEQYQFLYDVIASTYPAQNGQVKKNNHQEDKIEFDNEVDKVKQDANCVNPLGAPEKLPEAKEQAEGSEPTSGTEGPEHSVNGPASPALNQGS

[9] = molecular target: T1, Tyrosine-protein phosphatase non-receptor type 11 (Homo sapiens); assay: Inhibition of GST-tagged SHP2 at 200 uM; how it was run: as §1
[10] = molecular target: Tyrosine-protein phosphatase non-receptor type 6 (Homo sapiens) (UniProt P29350); assay: Inhibition of GST-tagged SHP1
Chain of Tyrosine-protein phosphatase non-receptor type 6 (Homo sapiens) (P29350 whole entry): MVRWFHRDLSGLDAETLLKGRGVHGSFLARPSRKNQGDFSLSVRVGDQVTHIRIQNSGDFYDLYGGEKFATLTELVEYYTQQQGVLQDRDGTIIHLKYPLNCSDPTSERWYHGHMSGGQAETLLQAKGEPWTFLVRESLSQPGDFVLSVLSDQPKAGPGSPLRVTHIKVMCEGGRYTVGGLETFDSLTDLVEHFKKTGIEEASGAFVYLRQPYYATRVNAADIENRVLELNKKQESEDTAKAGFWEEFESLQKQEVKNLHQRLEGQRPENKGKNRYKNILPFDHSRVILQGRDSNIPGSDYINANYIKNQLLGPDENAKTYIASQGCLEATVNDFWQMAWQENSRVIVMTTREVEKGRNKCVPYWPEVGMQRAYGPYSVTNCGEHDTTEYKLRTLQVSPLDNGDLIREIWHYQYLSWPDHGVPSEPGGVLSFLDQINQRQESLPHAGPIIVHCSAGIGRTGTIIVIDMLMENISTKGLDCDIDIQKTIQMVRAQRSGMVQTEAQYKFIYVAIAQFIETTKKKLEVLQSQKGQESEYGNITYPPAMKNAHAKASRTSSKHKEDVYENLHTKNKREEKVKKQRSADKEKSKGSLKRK

[11] = system: BaF3; assay: Antiproliferative activity against IL3-stimulated mouse BA/F3 cells assessed as decrease in cell growth after 72 hrs by MTS assay; assay type: functional, cell-based
How it was run: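 Ba/F3 (IL-3-dependent murine pro-B line) seeded at 2×10⁴ cells/well in RPMI-1640 with 10% FBS and mouse IL-3 (1 ng/mL), plus compound at 100 or 200 μM or DMSO. Cell number read by MTS after 72 h.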

| SMILES | Activity [1] | inhibition [2] [%] | Activity [3] | also measured |
| --- | --- | --- | --- | --- |
| Cc1cc(C)c2c(c1)[nH]c1nnc(SCC(=O)NCc3cccs3)nc12 | Dose-dependent effect | 50 | Active | Activity [4]: Active; Activity [5]: Active; Activity [6]: Active |
| O=C(CCCn1c(=O)c2cccn2c2cccnc21)NCc1ccccc1F | Dose-dependent effect | 45 |  |  |
| NNc1ccc(S(=O)(=O)O)cc1 | Dose-dependent effect | 70 |  | Activity [7]: inactive; Activity [8]: inactive; Activity [9]: Active; Activity [10]: Active |
| NC(N)=NN[C@@H]1O[C@H](CO)[C@@H](O)[C@H](O)[C@H]1O | Dose-dependent effect |  | inactive |  |
| NS(=O)(=O)c1ccc(CCNC(=O)c2ccc(Cn3c(=S)[nH]c4ccc(Br)cc4c3=O)cc2)cc1 | Dose-dependent effect | 55 | Active | Activity [11]: Active; Activity [4]: Active; Activity [5]: Active; Activity [6]: Active |
| CSc1ccc(C2C(C#N)=C(N)Oc3[nH]nc(-c4ccccc4Cl)c32)cc1 (stereo unspecified) | Dose-dependent effect |  | Active |  |
| CNC(=S)NNC(=O)CSCCS(=O)(=O)c1ccccc1 | Dose-dependent effect |  | inactive |  |
| CNC(=S)NNC(=O)c1csc(-c2cccs2)n1 | Dose-dependent effect | 40 |  |  |
| CCc1ccc(OCC(=O)Nc2ccc(S(N)(=O)=O)cc2)cc1 | Dose-dependent effect |  | inactive |  |
